According to ChEMBL document CHEMBL4014345, “Development of Selective Clk1 and -4 Inhibitors for Cellular Depletion of Cancer-Relevant Proteins” (J Med Chem, 2017):
One block for each compound: values may come before it. Calls of active or inactive are those of the source. The rule behind the calls is not given here.

What was measured:
[1] = molecular target: Dual specificity protein kinase CLK2 (Mus musculus) (UniProt O35491); assay: Inhibition of recombinant GST-tagged mouse CLK2 using GRSRSRSRSRSR as substrate at 1 uM after 30 mins in presence of [gamma-32P]-ATP by scintillation counting method
[2] = molecular target: T1, Dual specificity tyrosine-phosphorylation-regulated kinase 1A (Homo sapiens, UniProt Q13627); assay: Inhibition of N-terminal His6-tagged recombinant human Dyrk1A expressed in Escherichia coli BL21 (DE3) using KKISGRLSPIMTEQ-NH2 as substrate at 1 uM after 15 mins in presence of [gamma-32]-ATP; details: 0.25 h
[3] = molecular target: Dual specificity tyrosine-phosphorylation-regulated kinase 4 (Homo sapiens) (UniProt Q9NR20); assay: Inhibition of DYRK4 (unknown origin) using KKISGRLSPIMTEQ-NH2 as substrate at 1 uM after 15 mins in presence of [gamma-32P]-ATP
[4] = molecular target: T2, Dual specificity protein kinase CLK1 (Homo sapiens, UniProt P49759); assay: Inhibition of recombinant human GST-tagged Clk1 expressed in Escherichia coli at 100 nM using RS repeat substrate peptide after 15 mins in presence of [gamma-32]-ATP
Target sequence in this assay (P49759 whole entry, looked up): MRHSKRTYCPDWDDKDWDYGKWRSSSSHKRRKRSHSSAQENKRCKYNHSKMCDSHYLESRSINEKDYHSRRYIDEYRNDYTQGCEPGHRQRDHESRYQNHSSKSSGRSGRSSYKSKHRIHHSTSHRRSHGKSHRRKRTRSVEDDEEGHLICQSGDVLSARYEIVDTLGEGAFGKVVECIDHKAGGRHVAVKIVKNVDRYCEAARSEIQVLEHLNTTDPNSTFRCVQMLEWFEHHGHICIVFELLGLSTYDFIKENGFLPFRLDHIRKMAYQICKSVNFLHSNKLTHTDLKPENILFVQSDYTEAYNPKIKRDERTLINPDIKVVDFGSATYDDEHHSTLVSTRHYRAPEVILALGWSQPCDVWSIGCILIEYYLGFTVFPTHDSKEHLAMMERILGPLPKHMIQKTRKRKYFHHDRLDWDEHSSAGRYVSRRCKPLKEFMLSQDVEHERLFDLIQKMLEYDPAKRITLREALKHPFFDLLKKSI

[5] = molecular target: Dual specificity protein kinase CLK4 (Mus musculus) (UniProt O35493); assay: Inhibition of recombinant GST-tagged mouse CLK4 using GRSRSRSRSRSR as substrate at 1 uM after 30 mins in presence of [gamma-32P]-ATP by scintillation counting method
Dual specificity protein kinase CLK4 (Mus musculus), sequence (O35493 whole entry, looked up): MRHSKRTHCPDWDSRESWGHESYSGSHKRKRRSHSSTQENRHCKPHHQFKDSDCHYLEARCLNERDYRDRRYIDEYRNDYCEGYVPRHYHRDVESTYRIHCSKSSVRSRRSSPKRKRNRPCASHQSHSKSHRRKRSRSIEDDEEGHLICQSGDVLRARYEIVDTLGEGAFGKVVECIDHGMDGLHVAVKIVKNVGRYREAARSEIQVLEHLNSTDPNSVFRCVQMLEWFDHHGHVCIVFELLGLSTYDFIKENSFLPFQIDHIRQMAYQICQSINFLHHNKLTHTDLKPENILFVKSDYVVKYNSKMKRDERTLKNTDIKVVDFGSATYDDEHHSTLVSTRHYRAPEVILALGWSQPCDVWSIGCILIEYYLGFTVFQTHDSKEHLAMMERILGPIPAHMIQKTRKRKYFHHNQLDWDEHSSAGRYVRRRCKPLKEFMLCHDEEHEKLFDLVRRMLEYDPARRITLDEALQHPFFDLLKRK

[6] = molecular target: Dual specificity tyrosine-phosphorylation-regulated kinase 1B (Homo sapiens, UniProt Q9Y463); assay: Inhibition of full length recombinant GST-tagged human DYRK1B expressed in baculovirus using KKISGRLSPIMTEQ-NH2 as substrate at 1 uM after 15 mins
T47D = assay: Cytotoxicity against human T47D cells assessed as growth inhibition after 5 days by MTT assay; type: functional; details: 120 h
In short: (§1)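 They were seeded at 5000 cells per well onto compound or DMSO (0.2% final). Plates were kept 5 days at 37 °C in 5% CO2 with no medium change, then read by MTT.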

THP-1 = assay: Cytotoxicity against human THP1 cells assessed as growth inhibition after 5 days by MTT assay; type: functional; details: THP-1, 120 h; in short: as §1
MDA-MB-231 = assay: Cytotoxicity against human MDA-MB-231 cells assessed as growth inhibition after 5 days by MTT assay; type: functional; details: MDA-MB-231, 120 h; in short: as §1
[7] = molecular target: T2, Dual specificity protein kinase CLK1; assay: Inhibition of recombinant human GST-tagged Clk1 expressed in Escherichia coli using RS repeat substrate peptide after 15 mins in presence of [gamma-32]-ATP
Target sequence in this assay (P49759 whole entry): as the sequence (P49759 whole entry, looked up) above

[8] = molecular target: Serine/threonine-protein kinase haspin (Homo sapiens) (UniProt Q8TF76); assay: Inhibition of MBP-Haspin (unknown origin) at 1 uM after 10 mins by TR-FRET assay
In short: (§2)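 Tested in a commercial kinase profiling panel at an ATP concentration of 100 μM. Data are the mean of duplicates that differed by less than 7%.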

[9] = molecular target: SRSF protein kinase 2 (Homo sapiens) (UniProt P78362); assay: Inhibition of SRPK2 (unknown origin) at 1 uM; in short: as §2
SRSF protein kinase 2 (Homo sapiens), sequence (P78362 whole entry, looked up): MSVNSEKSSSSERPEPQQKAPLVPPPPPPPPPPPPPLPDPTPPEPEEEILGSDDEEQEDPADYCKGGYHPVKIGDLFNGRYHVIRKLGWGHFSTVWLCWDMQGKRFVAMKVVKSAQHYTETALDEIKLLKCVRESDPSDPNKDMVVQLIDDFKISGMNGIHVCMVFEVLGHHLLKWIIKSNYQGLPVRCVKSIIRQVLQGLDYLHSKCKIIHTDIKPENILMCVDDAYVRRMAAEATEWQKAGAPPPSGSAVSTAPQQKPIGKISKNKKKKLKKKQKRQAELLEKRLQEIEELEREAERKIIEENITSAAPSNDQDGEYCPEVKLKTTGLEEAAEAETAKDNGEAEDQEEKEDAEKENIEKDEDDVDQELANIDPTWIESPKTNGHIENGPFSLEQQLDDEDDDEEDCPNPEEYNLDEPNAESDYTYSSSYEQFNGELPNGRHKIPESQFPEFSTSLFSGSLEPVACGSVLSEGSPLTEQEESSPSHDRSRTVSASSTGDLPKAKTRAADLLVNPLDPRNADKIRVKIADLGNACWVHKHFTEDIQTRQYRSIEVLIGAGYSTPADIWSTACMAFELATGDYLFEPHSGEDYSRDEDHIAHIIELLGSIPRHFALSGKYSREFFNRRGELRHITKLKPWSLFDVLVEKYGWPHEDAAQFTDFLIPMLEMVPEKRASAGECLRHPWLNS

PBL = assay: Cytotoxicity against human PBL after 2 days by MTT assay; type: cell-based; details: 48 h
In short: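 Cells plated at 30 000 per well with test compounds or DMSO control for 2 days, then MTT read-out. LC50 reported as the mean of at least two independent experiments.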

HepG2 = assay: Cytotoxicity against human HepG2 cells assessed as growth inhibition after 5 days by MTT assay; type: functional; details: HepG2, 120 h; in short: as §1
[10] = molecular target: Dual specificity tyrosine-phosphorylation-regulated kinase 3 (Homo sapiens) (UniProt O43781); assay: Inhibition of DYRK3 (unknown origin) using KKISGRLSPIMTEQ-NH2 as substrate at 1 uM after 15 mins in presence of [gamma-32P]-ATP
Dual specificity tyrosine-phosphorylation-regulated kinase 3 (Homo sapiens), sequence (O43781 whole entry): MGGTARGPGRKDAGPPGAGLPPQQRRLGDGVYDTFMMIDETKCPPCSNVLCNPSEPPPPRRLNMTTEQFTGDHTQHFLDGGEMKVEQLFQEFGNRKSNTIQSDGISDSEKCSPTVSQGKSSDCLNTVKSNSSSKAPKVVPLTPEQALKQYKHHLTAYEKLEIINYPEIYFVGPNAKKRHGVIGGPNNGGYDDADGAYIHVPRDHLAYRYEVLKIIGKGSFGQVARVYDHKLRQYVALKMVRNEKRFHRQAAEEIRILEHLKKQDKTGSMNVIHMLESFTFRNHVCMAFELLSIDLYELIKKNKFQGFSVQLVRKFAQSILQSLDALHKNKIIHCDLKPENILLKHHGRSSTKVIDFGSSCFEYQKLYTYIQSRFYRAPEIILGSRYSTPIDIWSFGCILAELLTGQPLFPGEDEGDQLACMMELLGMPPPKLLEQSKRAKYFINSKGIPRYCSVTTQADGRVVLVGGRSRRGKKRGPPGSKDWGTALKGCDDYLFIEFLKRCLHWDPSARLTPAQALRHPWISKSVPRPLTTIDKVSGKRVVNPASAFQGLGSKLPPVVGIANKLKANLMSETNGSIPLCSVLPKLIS

[11] = molecular target: Dual specificity protein kinase CLK3 (Mus musculus) (UniProt O35492); assay: Inhibition of recombinant GST-tagged mouse CLK3 using GRSRSRSRSRSR as substrate at 1 uM after 30 mins in presence of [gamma-32P]-ATP by scintillation counting method
Dual specificity protein kinase CLK3 (Mus musculus), sequence (O35492 whole entry): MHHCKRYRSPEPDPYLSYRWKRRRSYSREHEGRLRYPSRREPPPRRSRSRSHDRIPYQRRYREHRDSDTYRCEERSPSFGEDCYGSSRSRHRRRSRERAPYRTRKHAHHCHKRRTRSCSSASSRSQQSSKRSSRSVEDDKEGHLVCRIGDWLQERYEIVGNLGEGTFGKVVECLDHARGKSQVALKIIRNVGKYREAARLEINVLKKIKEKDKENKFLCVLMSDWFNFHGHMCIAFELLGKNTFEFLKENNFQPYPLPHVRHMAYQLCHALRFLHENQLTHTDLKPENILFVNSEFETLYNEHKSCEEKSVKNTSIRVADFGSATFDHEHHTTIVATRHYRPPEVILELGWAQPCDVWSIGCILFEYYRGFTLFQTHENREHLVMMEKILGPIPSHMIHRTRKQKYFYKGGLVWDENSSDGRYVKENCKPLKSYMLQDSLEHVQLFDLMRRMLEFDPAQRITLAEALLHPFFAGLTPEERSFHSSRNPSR

[12] = molecular target: SRSF protein kinase 1 (Homo sapiens) (UniProt Q96SB4); assay: Inhibition of SRPK1 (unknown origin) at 1 uM; in short: as §2
SRSF protein kinase 1 (Homo sapiens), sequence (Q96SB4 whole entry): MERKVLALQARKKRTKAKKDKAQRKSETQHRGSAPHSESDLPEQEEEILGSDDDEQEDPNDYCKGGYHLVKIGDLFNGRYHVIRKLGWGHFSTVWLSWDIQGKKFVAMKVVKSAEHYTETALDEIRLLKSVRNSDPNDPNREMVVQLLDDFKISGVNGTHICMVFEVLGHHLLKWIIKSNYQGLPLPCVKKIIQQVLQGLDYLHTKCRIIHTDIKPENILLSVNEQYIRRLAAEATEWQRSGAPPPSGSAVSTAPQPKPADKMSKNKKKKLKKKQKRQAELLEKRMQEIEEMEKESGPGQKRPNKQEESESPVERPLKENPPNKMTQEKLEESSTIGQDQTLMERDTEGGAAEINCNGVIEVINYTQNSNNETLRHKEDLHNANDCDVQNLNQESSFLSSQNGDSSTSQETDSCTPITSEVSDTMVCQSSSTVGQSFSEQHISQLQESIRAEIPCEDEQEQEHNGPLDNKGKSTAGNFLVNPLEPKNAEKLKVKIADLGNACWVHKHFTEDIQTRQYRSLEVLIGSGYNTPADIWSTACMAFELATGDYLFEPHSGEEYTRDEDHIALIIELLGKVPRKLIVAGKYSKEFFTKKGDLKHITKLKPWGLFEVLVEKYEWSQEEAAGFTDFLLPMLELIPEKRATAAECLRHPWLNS

[13] = molecular target: T1, Dual specificity tyrosine-phosphorylation-regulated kinase 1A; assay: Inhibition of N-terminal His6-tagged recombinant human Dyrk1A expressed in Escherichia coli BL21 (DE3) using KKISGRLSPIMTEQ-NH2 as substrate after 15 mins in presence of [gamma-32]-ATP
T-24 = assay: Cytotoxicity against human T24 cells assessed as growth inhibition after 5 days by MTT assay; type: functional; details: T-24, 120 h; in short: as §1
[14] = Cytotoxicity against HEK293 cells assessed as growth inhibition; type: cell-based; details: human
In short: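 Cytotoxicity was tested in proliferating HEK293 cells with GI50 as the read-out. Data are the mean of at least two independent experiments.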

[15] = molecular target: Serine/threonine-protein kinase 17A (Homo sapiens) (UniProt Q9UEE5); assay: Inhibition of STK17A (unknown origin) at 1 uM after 15 mins; in short: as §2
Serine/threonine-protein kinase 17A (Homo sapiens), sequence (Q9UEE5 whole entry): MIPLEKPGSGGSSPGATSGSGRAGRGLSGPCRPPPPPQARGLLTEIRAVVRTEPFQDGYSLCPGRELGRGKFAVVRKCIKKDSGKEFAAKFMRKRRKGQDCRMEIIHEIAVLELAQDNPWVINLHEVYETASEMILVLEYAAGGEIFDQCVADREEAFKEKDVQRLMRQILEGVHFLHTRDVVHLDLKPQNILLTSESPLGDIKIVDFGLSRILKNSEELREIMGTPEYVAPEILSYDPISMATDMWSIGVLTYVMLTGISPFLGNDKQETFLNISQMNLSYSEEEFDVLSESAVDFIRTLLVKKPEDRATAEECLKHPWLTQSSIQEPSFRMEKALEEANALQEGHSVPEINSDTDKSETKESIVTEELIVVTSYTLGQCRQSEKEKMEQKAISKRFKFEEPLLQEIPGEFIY

[16] = molecular target: T2, Dual specificity protein kinase CLK1; assay: Inhibition of recombinant human GST-tagged Clk1 expressed in Escherichia coli at 1 uM using RS repeat substrate peptide after 15 mins in presence of [gamma-32]-ATP
Target sequence in this assay (P49759 whole entry, looked up): as the sequence (P49759 whole entry, looked up) above

[17] = molecular target: Myosin light chain kinase 2, skeletal/cardiac muscle (Homo sapiens) (UniProt Q9H1R3); assay: Inhibition of MLCK2 (unknown origin) at 1 uM after 15 mins; in short: as §2
Myosin light chain kinase 2, skeletal/cardiac muscle (Homo sapiens), sequence (Q9H1R3 whole entry): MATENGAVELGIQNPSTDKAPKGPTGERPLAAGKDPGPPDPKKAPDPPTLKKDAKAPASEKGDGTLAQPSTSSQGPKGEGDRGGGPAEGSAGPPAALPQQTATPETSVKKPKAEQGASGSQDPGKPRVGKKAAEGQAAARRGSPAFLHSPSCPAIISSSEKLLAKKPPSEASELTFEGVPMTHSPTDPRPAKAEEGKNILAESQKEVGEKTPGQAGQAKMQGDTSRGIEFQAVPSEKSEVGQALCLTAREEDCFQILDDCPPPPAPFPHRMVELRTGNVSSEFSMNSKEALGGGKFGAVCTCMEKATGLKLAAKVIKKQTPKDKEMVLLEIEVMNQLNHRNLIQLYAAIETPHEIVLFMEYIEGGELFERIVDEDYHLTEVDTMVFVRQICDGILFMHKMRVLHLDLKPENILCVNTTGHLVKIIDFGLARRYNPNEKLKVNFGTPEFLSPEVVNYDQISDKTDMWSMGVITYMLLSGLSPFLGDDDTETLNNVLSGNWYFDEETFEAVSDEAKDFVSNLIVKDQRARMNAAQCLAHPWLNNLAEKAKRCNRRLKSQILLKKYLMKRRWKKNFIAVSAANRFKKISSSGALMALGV

SMILES: COc1ccc2sc(C(=O)N(C)Cc3ccccc3)cc2c1
inhibition [1]: 73%
inhibition at 1 µM [2]: 54%
inhibition [3]: inactive
inhibition [4]: 70.6%
inhibition [5]: 101%
inhibition [6]: 58%
GI50 (T47D): 28.8 µM
GI50 (THP-1): > 30 µM
GI50 (MDA-MB-231): 24.2 µM
IC50 [7]: 0.045 µM
inhibition [8]: 12%
inhibition [9]: 10%
LC50 (PBL): > 30 µM
GI50 (HepG2): 3.7 µM
inhibition [10]: inactive
inhibition [11]: 44%
inhibition [12]: 4%
IC50 [13]: 0.52 µM
GI50 (T-24): 2.7 µM
GI50 [14]: > 30 µM
inhibition [15]: 23%
inhibition [16]: 81%
inhibition [17]: inactive

SMILES: COC(=O)[C@@H](NC(=O)c1cc2cc(OC)ccc2s1)C(C)C
inhibition [4]: 18.8%

SMILES: C=CCNC(=O)c1cc2cc(OC)ccc2s1
inhibition [4]: 37%

SMILES: COc1ccc2sc(C(=O)NCC(F)(F)F)cc2c1
inhibition [4]: 39.8%

SMILES: COc1ccc2sc(C(=O)N(C)CCn3ccnc3)cc2c1
inhibition [4]: 9.4%

SMILES: COc1ccc2sc(C(=O)NCCn3ccnc3)cc2c1
inhibition [4]: 0%

SMILES: COc1ccc2sc(C(=O)N(C)Cc3ccc(F)cc3)cc2c1
inhibition [4]: 28.7%

SMILES: COc1ccc2sc(C(=O)Nc3nccs3)cc2c1
inhibition [4]: 28.2%

SMILES: COc1ccc2sc(C(=O)N(C)Cc3cccnc3)cc2c1
inhibition [4]: 51%
GI50 (T47D): 25.4 µM
GI50 (MDA-MB-231): 25.7 µM
IC50 [7]: 0.0816 µM
GI50 (T-24): 12.5 µM

SMILES: COc1ccc2sc(C(=O)NC3CC3)cc2c1
inhibition [4]: 25%

SMILES: CCOC(=O)[C@H](C)NC(=O)c1cc2cc(OC)ccc2s1
inhibition [4]: 0%

SMILES: COC(=O)CNC(=O)c1cc2cc(OC)ccc2s1
inhibition [4]: 0%

Further lines, results first:

inhibition [4]: 0%
SMILES: COc1ccc2sc(C(=O)NCCO)cc2c1

inhibition [4]: 23.2%
SMILES: COc1ccc2sc(C(=O)NCc3ccccc3F)cc2c1

inhibition [4]: 7.7%
SMILES: COc1ccc2sc(C(=O)NCCN)cc2c1

inhibition [4]: 59.4%
IC50 [7]: 0.084 µM
SMILES: COc1ccc2sc(C(=O)NCc3ccccc3)cc2c1

inhibition [4]: 50.7%
IC50 [7]: 0.107 µM
SMILES: COc1ccc2sc(C(=O)NCCc3ccccc3)cc2c1

inhibition [4]: 33.4%
SMILES: COc1ccc2sc(C(=O)NCc3ccco3)cc2c1

inhibition [4]: 28.9%
SMILES: COc1ccc2sc(C(=O)NCc3cccnc3)cc2c1
